{"data": "Experimental data gathered from unrelated publications", "target": "Cyclin-dependent kinase 16 (CDK16, Homo sapiens, UniProt Q00536)", "note": "Each line is one published result; the experiments were not run side by side."}
{"Compound": "CS(=O)(=O)NCC[C@H](NC(=O)c1cncc2c1cnn2-c1ccc(F)cc1)c1ccnc(S(C)(=O)=O)c1", "read-out": "cell-free assay", "technique": "competition with immobilised ligand", "concentration": "1 µM", "remaining binding [%]": 100}
{"Compound": "O=C(c1ccc(Nc2ncc(Cl)c(-c3cc4ccccc4s3)n2)cc1)N1CCC(N2CCCC2)CC1", "read-out": "binding", "technique": "competition with immobilised ligand", "concentration": "1 µM", "remaining binding [%]": 0.7}
{"Compound": "CC(C)(C)c1ccc(-c2nc(CBr)nn2-c2cccc(O)c2)cc1", "read-out": "cell-free assay", "technique": "competition with immobilised ligand", "concentration": "10 µM", "remaining binding [%]": 69}
{"Compound": "O=C(NCC1CCOCC1)c1n[nH]cc1NC(=O)c1c(F)cccc1F", "read-out": "binding", "technique": "competition with immobilised ligand", "concentration": "1 µM", "remaining binding [%]": 57}
{"Compound": "c1cncc(-c2cccc(Nc3nccc(NC4CCCCC4)n3)c2)c1", "read-out": "binding", "technique": "competition with immobilised ligand", "concentration": "10 µM", "remaining binding [%]": 95}
{"Compound": "C[C@@]1(Cc2ccc(C#N)cc2)C(=O)N(c2cc(Cl)cc(Cl)c2)c2ncc(C(=O)NC3(c4nc(C5CCC5)no4)CC3)n21", "read-out": "cell-free assay", "technique": "competition with immobilised ligand", "concentration": "1 µM", "remaining binding [%]": 97}
{"Compound": "COc1ccnn2ncc(-c3ccnc(N(C)C)n3)c12", "read-out": "binding", "concentration": "1 µM", "remaining binding [%]": 100}
{"Compound": "CN(c1ccnc(CNc2nc(Nc3ccc4c(c3)CC(=O)N4)ncc2C(F)(F)F)n1)S(C)(=O)=O", "read-out": "cell-free assay", "technique": "competition with immobilised ligand", "concentration": "1 µM", "remaining binding [%]": 82}
{"Compound": "CN(C)c1nccc(-c2cnc3ncccn23)n1", "read-out": "binding", "concentration": "1 µM", "remaining binding [%]": 73}
{"Compound": "C[C@@H](c1ccc(-n2cnc3c(N)ncnc32)cc1)N1CCc2nn(C)c(Cc3ccccc3)c2C1=O", "read-out": "binding", "technique": "competition with immobilised ligand", "concentration": "0.1 µM", "remaining binding [%]": 67}
{"Compound": "COc1cnc(Nc2cccc(S(N)(=O)=O)c2)nc1N1CCN(c2ccccc2)C(=O)C1", "read-out": "binding", "technique": "competition with immobilised ligand", "concentration": "1 µM", "remaining binding [%]": 92}
{"Compound": "CSc1cccnc1N1CCN(Cc2nc3ccccc3[nH]2)CC1", "read-out": "cell-free assay", "technique": "competition with immobilised ligand", "concentration": "1 µM", "remaining binding [%]": 81}
{"Compound": "C[C@@H]1CN(c2ccc3ncc(-c4ccc5[nH]nc(C6CC6)c5c4)n3n2)C[C@H](C)O1", "read-out": "binding", "technique": "competition with immobilised ligand", "concentration": "0.5 µM", "remaining binding [%]": 100}
{"Compound": "Cc1nc(N2CC[C@@H](O)C2)ncc1-c1cc(C(F)(F)F)cc2[nH]ncc12", "read-out": "binding", "technique": "competition with immobilised ligand", "concentration": "1 µM", "remaining binding [%]": 75}
{"Compound": "O=C(NCCCN1CCOCC1)c1ccc(Nc2ncc(Cl)c(-c3ccc(Cl)s3)n2)cc1", "read-out": "binding", "technique": "competition with immobilised ligand", "concentration": "1 µM", "remaining binding [%]": 23}
{"Compound": "CN(C)c1nccc(-c2cnn3ncccc23)n1", "read-out": "binding", "concentration": "1 µM", "remaining binding [%]": 100}
{"Compound": "CNCc1ccccc1-c1csc([C@H](C)Nc2nc(C)nc3cc(OC)c(OC)cc23)c1", "read-out": "cell-free assay", "technique": "competition with immobilised ligand", "concentration": "1 µM", "remaining binding [%]": 83}
{"Compound": "F[C@@H]1CCN(c2nccc(-c3cnn4ncccc34)n2)C1", "read-out": "binding", "concentration": "1 µM", "remaining binding [%]": 100}
{"Compound": "O=C(c1ccc(Nc2nccc(-c3cc4ccccc4s3)n2)cc1)N1CCC(N2CCCC2)CC1", "read-out": "binding", "technique": "competition with immobilised ligand", "concentration": "1 µM", "remaining binding [%]": 58}
{"Compound": "CC1CCCN1c1nccc(-c2cnn3ncccc23)n1 (stereo not shown)", "read-out": "binding", "concentration": "1 µM", "remaining binding [%]": 100}
{"Compound": "COCCOc1nc(-c2ccc(Cl)nc2)nc2c1CN(C(=O)c1ncn3ccccc13)CC2", "read-out": "cell-free assay", "technique": "competition with immobilised ligand", "concentration": "0.1 µM", "remaining binding [%]": 100}
{"Compound": "N[C@@H]1CCN(c2nccc(-c3cnn4ncccc34)n2)C1", "read-out": "binding", "concentration": "1 µM", "remaining binding [%]": 95}
{"Compound": "O=C(Nc1ccc(Oc2ccc(F)cc2)cc1)N1CCc2ncccc2[C@H]1c1ccc(F)cc1", "read-out": "cell-free assay", "technique": "competition with immobilised ligand", "concentration": "1 µM", "remaining binding [%]": 65}
{"Compound": "C[C@H]1CCN(c2nccc(-c3cnn4ncccc34)n2)C1", "read-out": "binding", "concentration": "1 µM", "remaining binding [%]": 95}
{"Compound": "Nc1ncc2c(n1)-c1c([nH]c3ccc(C#CC4CC4)cc13)CCCC2", "read-out": "binding", "technique": "competition with immobilised ligand", "concentration": "1 µM", "remaining binding [%]": 100}
